Laboratory results published in ChEMBL document CHEMBL1806417, “Antiproliferative activity and QSAR studies of a series of new 4-aminomethylidene derivatives of some pyrazol-5-ones” (Bioorg Med Chem Lett, 2011).
Activity calls are given as the source filed them. No cut-off for these calls is given here.

Experiments:
MS-1 [1] = test: Antiangiogenic activity in mouse MS1 cells assessed as inhibition tube-like structure formation at 30 uM after 12 hrs by microscopy; assay type: functional, cell-based
MDA-MB-453 [2] = test: Antiproliferative activity against human MDA-MB-453 cells assessed as cell survival after 72 hrs by MTT assay; assay type: functional, cell-based; details: MDA-MB-453, 72 h
Procedure, shortened: (§1)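 Monolayer cultures in RPMI-1640 with L-glutamine (3 mM), 10% heat-inactivated FBS, 25 mM Hepes, pH 7.2, and extra glucose (1.11 g/L), at 37°C and 5% CO2. Seeding was 7000 cells/well for MDA-MB-361 and 3000 cells/well for MDA-MB-453. After 24 h, five two-fold dilutions were added for 72 h. MTT readout (Ohno–Abe modification). IC50 was read from the survival-versus-concentration curve; mean ± SD of three independent experiments.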

MDA-MB-361 [3] = test: Antiproliferative activity against human MDA-MB-361 cells assessed as cell survival after 72 hrs by MTT assay; assay type: functional, cell-based; details: MDA-MB-361, 72 h; procedure, shortened: as §1
MS-1 [4] = test: Antiangiogenic activity in mouse MS1 cells assessed as inhibition tube-like structure formation at 3 uM after 12 hrs by microscopy
MDA-MB-453 [5] = test: Cell cycle arrest in human MDA-MB-453 cells assessed as accumulation at sub-G1 phase at 2 times IC50 after 24 hrs using propidium iodide staining by flow cytometry; assay type: functional, cell-based
Procedure, shortened: (§2)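 Cells were seeded at 3 × 10⁵ per well and treated or left untreated for 24 h. They were trypsinized and fixed overnight in ice-cold 70% ethanol at -20°C, then washed in PBS. RNase was applied at 37°C for 30 min, followed by propidium iodide for at least 30 min. DNA content and cell-cycle distribution were measured by FACScan flow cytometry on at least 10,000 cells per sample.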

MDA-MB-361 [6] = test: Cell cycle arrest in human MDA-MB-361 cells assessed as accumulation at G1 phase at 2 times IC50 after 24 hrs using propidium iodide staining by flow cytometry (Rvb =64.36 %); assay type: functional; procedure, shortened: as §2
MS-1 [7] = test: Antiangiogenic activity in mouse MS1 cells assessed as inhibition tube-like structure formation at 3 uM after 12 hrs by microscopy; assay type: functional, cell-based
MDA-MB-361 [8] = test: Cell cycle arrest in human MDA-MB-361 cells assessed as accumulation at G2/M phase at 2 times IC50 after 24 hrs using propidium iodide staining by flow cytometry (reference value: 14.15 %); assay type: functional; procedure, shortened: as §2
MDA-MB-361 [9] = test: Cell cycle arrest in human MDA-MB-361 cells assessed as accumulation at S phase at 2 times IC50 after 24 hrs using propidium iodide staining by flow cytometry (Rvb =15.72 %); assay type: functional; procedure, shortened: as §2
MDA-MB-361 [10] = test: Cell cycle arrest in human MDA-MB-361 cells assessed as accumulation at sub-G1 phase at 2 times IC50 after 24 hrs using propidium iodide staining by flow cytometry (Rvb =2.21 %); assay type: functional; procedure, shortened: as §2
MS-1 [11] = test: Antiangiogenic activity in mouse MS1 cells assessed as inhibition tube-like structure formation at 10 uM after 12 hrs by microscopy
MS-1 [12] = test: Antiangiogenic activity in mouse MS1 cells assessed as inhibition tube-like structure formation at 10 uM after 12 hrs by microscopy; assay type: functional, cell-based

| SMILES | Activity (MS-1 [1]) | IC50 (MDA-MB-453 [2]) | IC50 (MDA-MB-361 [3]) | Activity (MDA-MB-453 [5]) | other results |
| --- | --- | --- | --- | --- | --- |
| O=C1NN=C(c2ccccc2)/C1=C/N[C@@H](Cc1c[nH]cn1)C(=O)O | Active | 73.9 µM | 113 µM |  |  |
| O=C1NN=C(c2ccccc2)/C1=C/N[C@@H](Cc1c[nH]c2ccccc12)C(=O)O | Active | 41.7 µM | 93.6 µM |  |  |
| O=C(O)[C@@H](Cc1ccccc1)N/C=C1\C(=O)N(c2ccccc2)N=C1c1ccccc1 |  | 9.66 µM | 11.9 µM | Active | Activity (MS-1 [4]): inactive |
| O=C(O)[C@H](Cc1ccc(O)cc1)N/C=C1\C(=O)N(c2ccccc2)N=C1c1ccccc1 |  | 10.9 µM | 24.8 µM | Active | Activity (MS-1 [4]): inactive |
| O=C1/C(=C\Nc2cc(-c3ccco3)[nH]n2)C(c2ccccc2)=NN1c1ccccc1 |  | 12.4 µM | 13.4 µM | Active | Activity (MDA-MB-361 [6]): 51.38%; Activity (MS-1 [7]): Active; Activity (MDA-MB-361 [8]): 13.9%; Activity (MDA-MB-361 [9]): 7.33%; Activity (MDA-MB-361 [10]): 21.95% |
| CSC[C@H](N/C=C1\C(=O)N(c2ccccc2)N=C1c1ccccc1)C(=O)O |  | 9.46 µM | 14.2 µM | Active | Activity (MS-1 [4]): inactive |
| O=C1/C(=C\Nc2cc(-c3ccccc3)[nH]n2)C(c2ccccc2)=NN1c1ccccc1 |  | 8.75 µM | 12.2 µM | Active | Activity (MS-1 [7]): Active |
| CSC[C@H](N/C=C1\C(=O)NN=C1c1ccccc1)C(=O)O | Active | 105 µM | 97.4 µM |  |  |
| Cc1cc(N/C=C2\C(=O)NN=C2c2ccccc2)n[nH]1 | Active | 93 µM | 96 µM |  |  |
| O=C(O)[C@H](Cc1ccccc1)N/C=C1\C(=O)N(c2ccccc2)N=C1c1ccccc1 |  | 10.4 µM | 11.5 µM | Active | Activity (MS-1 [7]): Active |
| O=C(O)[C@H](CO)N/C=C1\C(=O)N(c2ccccc2)N=C1c1ccccc1 |  | 49 µM | 52.8 µM | Active | Activity (MS-1 [11]): inactive |
| CSCC[C@H](N/C=C1\C(=O)N(c2ccccc2)N=C1c1ccccc1)C(=O)O |  | 9.43 µM | 12.5 µM | Active | Activity (MS-1 [4]): inactive |
| O=C1NN=C(c2ccccc2)/C1=C/Nc1cc(-c2ccccc2)[nH]n1 |  | 11.5 µM | 42.7 µM |  | Activity (MS-1 [11]): inactive |
| O=C1/C(=C\Nc2cc[nH]n2)C(c2ccccc2)=NN1c1ccccc1 |  | 34.7 µM | 51 µM | Active | Activity (MDA-MB-361 [6]): 47.94%; Activity (MDA-MB-361 [8]): 15.58%; Activity (MDA-MB-361 [9]): 7.81%; Activity (MS-1 [12]): Active; Activity (MDA-MB-361 [10]): 21.55% |
| O=C(O)[C@H](Cc1c[nH]c2ccccc12)N/C=C1\C(=O)N(c2ccccc2)N=C1c1ccccc1 |  | 9.75 µM | 33.9 µM | Active | Activity (MS-1 [11]): inactive |
| Cc1cc(N/C=C2\C(=O)N(c3ccccc3)N=C2c2ccccc2)n[nH]1 |  | 10.2 µM | 9.98 µM | Active | Activity (MDA-MB-361 [6]): 46.79%; Activity (MS-1 [7]): Active; Activity (MDA-MB-361 [8]): 14.12%; Activity (MDA-MB-361 [9]): 11.64%; Activity (MDA-MB-361 [10]): 19.43% |
| CCOC(=O)c1c[nH]nc1N/C=C1\C(=O)NN=C1c1ccccc1 |  | 74.6 µM | 121 µM |  | Activity (MS-1 [4]): inactive |
| O=C1NN=C(c2ccccc2)/C1=C/N[C@@H](Cc1ccc(O)cc1)C(=O)O |  | 29.8 µM | 61.1 µM |  | Activity (MS-1 [11]): inactive |
| CCOC(=O)c1c[nH]nc1N/C=C1\C(=O)N(c2ccccc2)N=C1c1ccccc1 |  | 19.4 µM | 24.7 µM | Active | Activity (MS-1 [4]): inactive |
| O=C1NN=C(c2ccccc2)/C1=C/Nc1cc[nH]n1 | inactive | 74.9 µM | 95.3 µM |  |  |
| O=C1NN=C(c2ccccc2)/C1=C/N[C@@H](Cc1ccccc1)C(=O)O |  | 94.8 µM | 67 µM |  | Activity (MS-1 [11]): inactive |
| O=C1NN=C(c2ccccc2)/C1=C/Nc1cc(-c2ccco2)[nH]n1 |  | 20.9 µM | 63.7 µM |  | Activity (MS-1 [11]): inactive |
| O=C1NN=C(c2ccccc2)/C1=C/N[C@@H](CO)C(=O)O | Active | 23.7 µM | 105 µM |  |  |
| O=C(O)[C@H](Cc1c[nH]cn1)N/C=C1\C(=O)N(c2ccccc2)N=C1c1ccccc1 | inactive | 71.1 µM | 87.2 µM | Active |  |
| CSCC[C@H](N/C=C1\C(=O)NN=C1c1ccccc1)C(=O)O | Active | 42.1 µM | 105 µM |  |  |
